{
  "source": "paper PMC7770080",
  "about": "(Biochemical pharmacology, 2020)",
  "key": {"[1]": {"system": "C. difficile strain 630 spores", "test": "Prevention of murine CDI after C. difficile spore challenge", "assay_type": "in vivo, mice", "conditions": "50 mg/kg oral gavage, three doses; for Time to clinical endpoint: clinical endpoint > 6 on CDI severity scale; for CDI signs in spore-challenged mice: 10^8 CFU spores"}, "C. difficile spores [2]": {"system": "C. difficile spores", "test": "In vitro C. difficile spore germination assay", "assay_type": "cell-based, Clostridioides difficile"}, "CYP3A4": {"target": "CYP3A4 (Homo sapiens, UniProt P08684)", "sequence (P08684 whole entry)": "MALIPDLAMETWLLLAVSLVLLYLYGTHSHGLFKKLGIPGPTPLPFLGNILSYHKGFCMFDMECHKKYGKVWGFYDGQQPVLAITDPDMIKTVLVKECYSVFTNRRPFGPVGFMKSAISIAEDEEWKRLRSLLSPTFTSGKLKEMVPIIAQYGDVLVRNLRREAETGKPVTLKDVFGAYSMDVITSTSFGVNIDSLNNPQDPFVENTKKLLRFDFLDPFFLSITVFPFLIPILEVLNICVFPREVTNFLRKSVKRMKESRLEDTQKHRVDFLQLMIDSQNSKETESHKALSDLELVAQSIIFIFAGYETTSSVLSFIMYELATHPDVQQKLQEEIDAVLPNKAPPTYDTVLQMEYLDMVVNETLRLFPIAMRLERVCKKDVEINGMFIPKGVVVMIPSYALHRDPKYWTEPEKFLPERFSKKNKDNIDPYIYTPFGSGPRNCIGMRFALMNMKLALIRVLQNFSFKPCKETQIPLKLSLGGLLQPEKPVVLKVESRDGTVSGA", "test": "Vivid CYP3A4 Green screening assay with P450 BACULOSOMES"}, "[3]": {"test": "Interaction with cholestyramine resin in vitro and recovery from the resin", "assay_type": "physicochemical", "conditions": "for Binding to cholestyramine resin in vitro: 20 mg/ml cholestyramine, overnight, 37°C"}, "[4]": {"test": "CamSA and mSA in liver, blood, kidney and chyme after oral CamSA", "assay_type": "in vivo, mice", "conditions": "for Highest concentration found in the liver: 50 mg/kg oral CamSA, calculated; for Amount recovered from chyme as fraction of total dosed CamSA: all five time points together; for Total administered CamSA recovered from feces, organs and chyme: semi-quantitative"}, "[5]": {"test": "Fecal excretion of CamSA and mSA after oral CamSA in cpx and non-cpx mice", "assay_type": "in vivo"}, "[6]": {"system": "murine GI microbiota (feces)", "test": "Metabolism of CamSA by fecal microbiota", "assay_type": "in vitro ADME, mice"}, "C. difficile spores [7]": {"system": "C. difficile spores", "conditions": "in vitro and in vivo; cited from earlier work"}, "Lactobacillus gasseri": {"system": "Lactobacillus gasseri", "conditions": "24 hours, pure culture; cited from earlier work"}, "C. difficile [8]": {"system": "C. difficile", "conditions": "cited from earlier work"}, "C. difficile [9]": {"system": "C. difficile", "conditions": "cited from earlier work", "remark": "listed apart in the source"}, "[10]": {"conditions": "24 hours, both conditions; cited from earlier work"}, "Caco-2 monolayers": {"system": "Caco-2 monolayers", "conditions": "cited from earlier work"}, "Bifidobacterium longum": {"system": "Bifidobacterium longum", "conditions": "24 hours, pure culture; cited from earlier work"}, "[11]": {"test": "Effect of cholestyramine feed on CamSA in liver of cpx mice", "assay_type": "in vivo", "conditions": "22 hours post-CamSA", "outline": "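Cefoperazone-treated mice, individually housed, were fed chow with 4% w/w (n=3) or 0% w/w (n=4) cholestyramine from 24 h before test compound dosing until the end. At 22 h post-dose, livers with attached gallbladders were harvested, stored at −20 °C, then homogenised. Acetonitrile was added to precipitate protein, and samples were centrifuged and filtered (0.2 μm). Analysis was by RP-HPLC-MS on a PSDVB column with isocratic 40% ACN, 5 mM ammonium acetate, 0.1% formic acid.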"}},
  "note": "Where two headings read alike, the source gives them in different places.",
  "data": [
    {"smiles": "C[C@H](CCC(=O)[O-])[C@H]1CC[C@H]2[C@@H]3[C@H](O)C[C@@H]4C[C@H](O)CC[C@]4(C)[C@H]3C[C@H](O)[C@]12C.[Na+]", "note": "[cholate, Sodium cholate, reference compound]", "values": [
      {"measurement": "Time to clinical endpoint", "setting": "[1]", "value": "≤ 48", "unit": "hours post-challenge"},
      {"measurement": "Effect on C. difficile spore germination in vitro", "setting": "C. difficile spores [2]", "value": "could stimulate spore germination"}
    ]},
    {"smiles": "Nc1cccc(S(=O)(=O)O)c1", "note": "[mSA, metanilic acid]", "values": [
      {"measurement": "IC50", "setting": "CYP3A4", "value": "17.5 ± 1.1", "unit": "mM"},
      {"measurement": "Binding to cholestyramine resin in vitro", "setting": "[3]", "value": "bound completely"},
      {"measurement": "Reversibility of binding to cholestyramine", "setting": "[3]; stripping under strong acidic conditions", "value": "irreversible"},
      {"measurement": "Time to clinical endpoint", "setting": "[1]", "value": "≤ 48", "unit": "hours post-challenge"},
      {"measurement": "Highest concentration found in the liver", "setting": "[4]", "value": "approximately 20 μM"},
      {"measurement": "Detection in kidney", "setting": "[4]; cpx mice", "value": "detected"},
      {"measurement": "Detection in blood", "setting": "[4]; cpx mice, any time point", "value": "unable to detect"},
      {"measurement": "Amount recovered from chyme relative to amount recovered from feces", "setting": "[4]; non-cpx mice", "value": "about 85%"},
      {"measurement": "Detection in blood", "setting": "[4]; non-cpx mice", "value": "only detected in blood at the 22-hour time point"},
      {"measurement": "Detection in kidney", "setting": "[4]; non-cpx mice", "value": "only detected in kidney at the 12-hour time point"},
      {"measurement": "Amount recovered from chyme as fraction of total dosed CamSA", "setting": "[4]; non-cpx mice, detected as mSA", "value": 13, "unit": "%"},
      {"measurement": "Effect on C. difficile spore germination in vitro", "setting": "C. difficile spores [2]", "value": "neither induced nor inhibited"},
      {"measurement": "Detection in feces", "setting": "[5]; cpx mice, any time point", "value": "not observed"},
      {"measurement": "Amount recovered from feces relative to CamSA from the same animals (higher)", "setting": "[5]; non-cpx mice", "value": "approximately 40 fold"},
      {"measurement": "Time of first large peak in feces", "setting": "[5]; non-cpx mice, after CamSA administration", "value": "≤ 12", "unit": "h"}
    ]},
    {"smiles": "C[C@H](CCC(=O)Nc1cccc(S(=O)(=O)O)c1)[C@H]1CC[C@H]2[C@@H]3CC[C@@H]4C[C@H](O)CC[C@]4(C)[C@H]3C[C@H](O)[C@]12C", "note": "[7-deoxy-CamSA]", "values": [
      {"measurement": "CDI signs in spore-challenged mice", "setting": "[1]", "value": "only moderate CDI signs"}
    ]},
    {"smiles": "C[C@H](CCC(=O)Nc1cccc(S(=O)(=O)O)c1)[C@H]1CC[C@H]2[C@@H]3[C@H](O)C[C@@H]4C[C@H](O)CC[C@]4(C)[C@H]3C[C@H](O)[C@]12C", "note": "[CamSA]", "values": [
      {"measurement": "IC50", "setting": "CYP3A4; read-out: IC50 on CYP3A4 activity, assuming inhibition of CYP3A4, triplicate", "value": "0.62 ± 0.11", "unit": "mM"},
      {"measurement": "Hydrolysis of CamSA to cholate and mSA", "setting": "[6]; GI microbiota of mice not treated with antibiotics", "value": "slowly hydrolyzed"},
      {"measurement": "Degradation of CamSA by recovered microbiota", "setting": "[6]; feces collected one week after last antibiotic dose, data not shown", "value": "degraded CamSA at a similar rate as feces from animals that had never received antibiotics"},
      {"measurement": "Effect on taurocholate-mediated C. difficile spore germination", "setting": "C. difficile spores [7]", "value": "potent inhibitor"},
      {"measurement": "CamSA hydrolyzed", "setting": "Lactobacillus gasseri", "value": "approximately 80%"},
      {"measurement": "Binding to cholestyramine resin in vitro", "setting": "[3]", "value": "nearly complete sequestration"},
      {"measurement": "Recovery from cholestyramine resin", "setting": "[3]; 0.5 N aqueous HCl, absence of feces", "value": "less than 1%"},
      {"measurement": "Recovery from cholestyramine resin", "setting": "[3]; 0.5 N ethanolic HCl, absence of feces", "value": "up to 75%"},
      {"measurement": "Recovery from cholestyramine resin", "setting": "[3]; 0.5 N ethanolic HCl, presence of fecal matter", "value": "less than 10%"},
      {"measurement": "Acute toxicity", "setting": "C. difficile [8]; CamSA-treated mice", "value": "did not indicate any signs of acute toxicity or damage to GI tissue"},
      {"measurement": "Prevention of CDI symptoms", "setting": "C. difficile [8]; single 50 mg/kg dose", "value": "completely prevent CDI symptoms"},
      {"measurement": "CDI signs in spore-challenged mice", "setting": "[1]", "value": "little to no signs of CDI"},
      {"measurement": "Effect on mean time of death of infected animals", "setting": "C. difficile [9]; CamSA alone", "value": "double the mean time of death"},
      {"measurement": "Prevention of CDI onset", "setting": "C. difficile [9]; CamSA alone", "value": "unable to prevent the onset of CDI"},
      {"measurement": "Hamsters protected, no CDI symptoms a month post-challenge", "setting": "C. difficile [9]; CamSA with sub-clinical doses of vancomycin", "value": 70, "unit": "%"},
      {"measurement": "Highest concentration found in the liver", "setting": "[4]", "value": "approximately 140 μM"},
      {"measurement": "Total administered CamSA recovered from feces, organs and chyme", "setting": "[4]; cpx animals", "value": "approximately 40%"},
      {"measurement": "Detection in kidney", "setting": "[4]; cpx mice", "value": "negligible amounts"},
      {"measurement": "Total amount recovered from liver relative to feces (less)", "setting": "[4]; cpx mice", "value": "approximately 10 fold"},
      {"measurement": "Amount recovered from chyme as fraction of total dosed CamSA", "setting": "[4]; cpx mice", "value": 10, "unit": "%"},
      {"measurement": "Detection in blood", "setting": "[4]; cpx mice, any time point", "value": "unable to detect"},
      {"measurement": "Time of peak hepatic concentration", "setting": "[4]; cpx mice, one animal per time point", "value": 22, "unit": "h"},
      {"measurement": "CamSA and mSA recovered from chyme relative to blood (higher)", "setting": "[4]; mouse, in vivo", "value": 300, "unit": "fold"},
      {"measurement": "CamSA and mSA recovered from chyme relative to other organs (higher)", "setting": "[4]; mouse, in vivo", "value": "at least 10 fold"},
      {"measurement": "Total administered CamSA recovered from feces, organs and chyme", "setting": "[4]; non-cpx animals", "value": "~25", "unit": "%"},
      {"measurement": "Detection in blood", "setting": "[4]; non-cpx mice", "value": "not detected"},
      {"measurement": "Total combined CamSA and mSA recovered from liver relative to feces (less)", "setting": "[4]; non-cpx mice", "value": "approximately 10 fold"},
      {"measurement": "Degradation in artificial gastric or intestinal juices", "setting": "[10]", "value": "no CamSA degradation was observed"},
      {"measurement": "Intestinal permeability", "setting": "Caco-2 monolayers", "value": "limited intestinal permeability"},
      {"measurement": "CamSA hydrolyzed", "setting": "Bifidobacterium longum", "value": "approximately 80%"},
      {"measurement": "Detection in liver", "setting": "[11]; 0% cholestyramine feed", "value": "detected CamSA from liver samples from three of the four mice"},
      {"measurement": "Detection in liver", "setting": "[11]; 4% cholestyramine feed", "value": "unable to detect"},
      {"measurement": "Retention of intact compound in the animal", "setting": "[5]; antibiotic-treated mouse", "value": 7, "unit": "days post-administration"},
      {"measurement": "Start of CamSA excretion in feces", "setting": "[5]; cpx mice", "value": "around 6 hours post-administration"},
      {"measurement": "Time of second fecal excretion maximum", "setting": "[5]; cpx mice", "value": 32, "unit": "hours post-administration"},
      {"measurement": "Fraction of total dosed CamSA recovered from feces", "setting": "[5]; cpx mice, 50 mg/kg oral, over a week", "value": "approximately 30%"},
      {"measurement": "Detection in feces", "setting": "[5]; non-cpx mice", "value": "low levels of intact CamSA"},
      {"measurement": "Maximum amount recovered from feces at a single time point relative to cpx mice", "setting": "[5]; non-cpx mice", "value": "four-fold lower"},
      {"measurement": "Fraction of total dosed drug recovered from feces, mSA plus CamSA", "setting": "[5]; non-cpx mice, 50 mg/kg oral, over a week", "value": "approximately 15%"}
    ]},
    {"smiles": "C[C@H](CCC(=O)Nc1cccc(S(=O)(=O)O)c1)[C@H]1CC[C@H]2[C@@H]3[C@H](O)C[C@@H]4C[C@H](O)CC[C@]4(C)[C@H]3CC[C@]12C", "note": "[12-deoxy-CamSA]", "values": [
      {"measurement": "CDI severity score", "setting": "[1]", "value": "> 6"},
      {"measurement": "Time to clinical endpoint", "setting": "[1]", "value": 48, "unit": "hours post-challenge"}
    ]}
  ]
}
